According to ChEMBL document CHEMBL1122673, “Synthesis of a novel series of (aryloxy)propanolamines: new selective beta 2-blocking agents” (J Med Chem, 1984):

What was measured:
Cavia porcellus [1] = species: Cavia porcellus; assay: (§1) In vitro evaluation on guinea pig trachea. EC50 which is the molar concentration required to give 50% inhibition of the isoproterenol response (1x10E-6M) was determined.; type: functional, organism-based
Method in brief: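 Isolated guinea pig tracheal spirals were held at 1.50 g initial tension (resting 0.4–0.6 g) in Tyrode at 37 °C, gassed with O2/CO2 95:5, and contracted with acetylcholine 3 × 10^-6 M. Antagonist was added 15 min before Ach. Isoproterenol 3 × 10^-8 to 3 × 10^-6 M was added at maximal contraction. EC50 came from four points, with ≥4 preparations per group.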

[2] = Compound was determined for heart rate with respect to propanol; type: functional
Method in brief: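 Urethane-anesthetized animals (1.25 g/kg ip). Carotid blood pressure was recorded, and heart rate was taken from pulse pressure. Three isoproterenol doses (10 µg/kg iv) set the control mean heart-rate rise and diastolic fall. Antagonist was given as four cumulative iv doses, with isoproterenol 10 min after each. The next dose followed return to baseline. Groups of ≥4 animals.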

Cavia porcellus [3] = species: Cavia porcellus; assay: as §1; type: functional; details: read-out: ED50 (the source's name)
Method in brief: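 Isolated guinea pig tracheal spirals were held at 1.50 g initial tension (resting 0.4–0.6 g) in Tyrode at 37 °C, gassed with O2/CO2 95:5, and contracted with acetylcholine 3 × 10^-6 M. Antagonist was added 15 min before Ach. Isoproterenol 3 × 10^-8 to 3 × 10^-6 M was added at maximal contraction.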

Row | EC50 (Cavia porcellus [1]) | EC50 (Cavia porcellus [3]) | Structure (SMILES) | Ratio [2]
1 | 201 nM | – | CC(C)(C)NCC(O)COc1ccc2c(c1)[C@@H]1CCCC[C@H]21 (some centres undefined) | –
2 | 502 nM | – | CC(C)NCC(O)COc1ccc2c(c1)[C@@H]1CCCC[C@H]21 (some centres undefined) | –
3 | – | 1380 nM | CC(C)(C)NCC(O)COc1ccc2c(c1)[C@@H]1CCCCC[C@H]21 (some centres undefined) | –
4 | 70 nM | – | CC(C)NCC(O)COc1cccc2c1[C@@H]1CCCC[C@H]21 (some centres undefined) | –
5 | 2 nM | – | CC(C)NCC(O)COc1cccc2c1[C@@H]1CCCCC[C@H]21 (some centres undefined) | 0.46
6 | 417 nM | – | CC(C)NCC(O)COc1ccc2c(c1)[C@@H]1CCCCC[C@H]21 (some centres undefined) | 0.02
7 | 45.7 nM | – | CC(C)(C)NCC(O)COc1cccc2c1[C@@H]1CCCCC[C@H]21 (some centres undefined) | 0.57

Continued, compound first:

Row | Structure (SMILES) | EC50 (Cavia porcellus [1]) | EC50 (Cavia porcellus [3]) | Ratio [2]
8 | CC(C)NCC(O)COc1cccc2c1[C@@H]1CCCCC[C@]21O (some centres undefined) | – | 1.3 nM | 0.8
9 | CCCC(=O)Nc1ccc(OCC(O)CNC(C)C)c2c1[C@H]1CCCCC[C@@H]21 (some centres undefined) | – | 341 nM | –
10 | COc1ccc(CCNCC(O)COc2cccc3c2[C@]2(O)CCCCC[C@H]32)cc1OC (some centres undefined) | – | 7010 nM | –
11 | COc1ccc(CCNCC(O)COc2cccc3c2[C@@H]2CCCCC[C@]32O)cc1OC (some centres undefined) | – | 260 nM | 0.68
12 | CC(C)(C)NCC(O)COc1cccc2c1[C@]1(O)CCCCC[C@H]21 (some centres undefined) | – | 5.49 nM | 0.08
13 | COc1ccc(CCNCC(O)COc2cccc3c2[C@@H]2CCCCC[C@H]32)cc1OC (some centres undefined) | 1100 nM | – | –
14 | CC(C)NCC(O)COc1cccc2c1[C@]1(O)CCCCC[C@H]21 (some centres undefined) | – | 130 nM | –
15 | CC(C)NCC(O)COc1ccc2ccccc2c1 (centres undefined) | – | 55 nM | –
16 | CC(C)(C)NCC(O)COc1cccc2c1[C@@H]1CCCCC[C@]21O (some centres undefined) | – | 1.26 nM | 0.42
17 | CC(C)(C)NCC(O)COc1cccc2c1[C@]1(O)CCCC[C@H]21 (some centres undefined) | – | 115 nM | –
